≈ marks a conversion by molar mass, not a printed value.
Experiments:
Candida albicans [1] = assay: Antifungal activity against fluconazole susceptible Candida albicans 003gr by CLSI protocol based broth microdilution method; assay type: functional
Outline: (§1)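 Clinical isolates and control strain subcultured at least twice on TSA, 37 °C, 48 h. MICs by CLSI M27-A3 broth microdilution; compounds dissolved in DMSO to 2000 μg mL–1 stock. Fluconazole positive control, culture, media and DMSO vehicle controls in each run. Duplicate experiments; MIC in μg mL–1.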

Candida albicans [2] = assay: Antifungal activity against fluconazole susceptible Candida albicans 003gr in presence of fluconazole by CLSI protocol based broth microdilution method; assay type: functional
Candida albicans [3] = assay: Antifungal activity against Candida albicans ATCC 90028 in presence of fluconazole by CLSI protocol based broth microdilution method; assay type: functional
Candida albicans [4] = assay: Antifungal activity against fluconazole susceptible Candida albicans 004gr by CLSI protocol based broth microdilution method; assay type: functional; outline: as §1
Candida albicans [5] = assay: Inhibition of ABC efflux pumps in fluconazole resistant Candida albicans A171 assessed as reduction in energy-dependent rhodamine 6G efflux in presence of 0.1 M glucose after 25 mins by fluorescence assay relative to control
Outline: (§2)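 Cells grown in TSB at 37 °C for 8 h, washed, resuspended in glucose-free PBS at 1 × 10^8 cells. De-energized 45 min with 5 mM deoxyglucose plus 5 mM dinitrophenol. […] Washed, sampled 5–25 min, then 0.1 M glucose added. Absorbance 527 nm, R6G from standard curve.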

Candida albicans [6] = assay: Antifungal activity against fluconazole resistant Candida albicans 167-1 in presence of fluconazole by CLSI protocol based broth microdilution method; assay type: functional
Outline: (§3)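 Checkerboard-style combination with fluconazole at a 1 : 1 ratio, over concentrations 2–4 fold below each agent's MIC alone, by CLSI broth microdilution. Fractional inhibitory concentration index calculated and interpreted as synergy (<0.5), additive (0.5–1), indifferent or antagonistic.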

Candida albicans [7] = assay: Inhibition of ABC efflux pumps in fluconazole susceptible Candida albicans 002B1 assessed as reduction in energy-dependent rhodamine 6G efflux in presence of 0.1 M glucose after 25 mins […] relative to control
Candida albicans [8] = assay: Antifungal activity against Candida albicans ATCC 90028 by CLSI protocol based broth microdilution method; assay type: functional; outline: as §1
Candida albicans [9] = assay: Inhibition of ABC efflux pumps in fluconazole susceptible Candida albicans 004gr assessed as reduction in energy-dependent rhodamine 6G efflux in presence of 0.1 M glucose after 25 mins by fluorescence assay relative to control; outline: as §2
Candida albicans [10] = assay: Down regulation of ERG11 gene expression in fluconazole resistant Candida albicans A171 at MIC after 2 hrs by qRT PCR analysis relative to control; assay type: functional
Outline: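 Cells exposed 2 h to test agents at MIC. Total RNA isolated, cDNA synthesized, qPCR for ERG11 with ACT1 as endogenous control. Triplicate independent experiments, reported as mean ± standard deviation.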

Candida albicans [11] = assay: Inhibition of ergosterol biosynthesis in fluconazole resistant Candida albicans A171 at 0.5 to 1 times MIC relative to control; assay type: functional
Outline: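 Total sterols quantified by alcoholic KOH extraction in cells grown in 50 ml TSB with compounds at MIC and ½ MIC; untreated and 8 μg mL–1 fluconazole controls. Spectral scan; ergosterol content from A281.5 and A230 absorbances, dilution factor and pellet weight, correcting for 24(28) DHE.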

Candida albicans [12] = assay: Antifungal activity against fluconazole susceptible Candida albicans 004gr in presence of fluconazole by CLSI protocol based broth microdilution method; assay type: functional
Candida albicans [13] = assay: Inhibition of ABC efflux pumps in fluconazole susceptible Candida albicans 003gr assessed as reduction in energy-dependent rhodamine 6G efflux in presence of 0.1 M glucose after 25 mins […] relative to control
Candida albicans [14] = assay: Inhibition of ABC efflux pumps in fluconazole susceptible Candida albicans 0079gr assessed as reduction in energy-dependent rhodamine 6G efflux in presence of 0.1 M glucose after 25 mins by fluorescence assay relative to control; outline: as §2
Candida albicans [15] = assay: Antifungal activity against fluconazole resistant Candida albicans A171 in presence of fluconazole by CLSI protocol based broth microdilution method; assay type: functional; outline: as §3
Candida albicans [16] = assay: Antifungal activity against fluconazole resistant Candida albicans 167-2 in presence of fluconazole by CLSI protocol based broth microdilution method; assay type: functional; outline: as §3
Candida albicans [17] = assay: Inhibition of ABC efflux pumps in fluconazole susceptible Candida albicans 004B1 assessed as reduction in energy-dependent rhodamine 6G efflux in presence of 0.1 M glucose after 25 mins by fluorescence assay relative to control; outline: as §2
Candida albicans [18] = assay: Inhibition of ABC efflux pumps in fluconazole susceptible Candida albicans 0072gr assessed as reduction in energy-dependent rhodamine 6G efflux in presence of 0.1 M glucose after 25 mins […] relative to control
Candida albicans [19] = assay: Antifungal activity against fluconazole susceptible Candida albicans 0072gr by CLSI protocol based broth microdilution method; assay type: functional; outline: as §1
Candida albicans [20] = assay: Antifungal activity against fluconazole susceptible Candida albicans 004B1 in presence of fluconazole by CLSI protocol based broth microdilution method; assay type: functional
Candida albicans [21] = assay: Antifungal activity against fluconazole resistant Candida albicans 167-2 by CLSI protocol based broth microdilution method; assay type: functional
Outline: (§4)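 Broth microdilution per CLSI M27-A3 against clinical C. albicans isolates. Strains sub-cultured at least twice on Tryptone Soya Agar, 37 °C, 48 h. Compounds dissolved in DMSO at 2000 μg mL–1 stock. Fluconazole positive control, plus culture, media and vehicle controls. Run in duplicate; MIC in μg mL–1.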

Candida albicans [22] = assay: Antifungal activity against fluconazole susceptible Candida albicans 002B1 by CLSI protocol based broth microdilution method; assay type: functional; outline: as §1
Candida albicans [23] = assay: Antifungal activity against fluconazole resistant Candida albicans 167-1 by CLSI protocol based broth microdilution method; assay type: functional; outline: as §4
Candida albicans [24] = assay: Antifungal activity against fluconazole susceptible Candida albicans 0079gr by CLSI protocol based broth microdilution method; assay type: functional; outline: as §1
Candida albicans [25] = assay: Inhibition of ABC efflux pumps in fluconazole resistant Candida albicans 167-1 assessed as reduction in energy-dependent rhodamine 6G efflux in presence of 0.1 M glucose after 25 mins […] relative to control
Candida albicans [26] = assay: Inhibition of ergosterol biosynthesis in fluconazole susceptible Candida albicans ATCC 90028 at 0.5 to 1 times MIC relative to control; assay type: functional
Outline: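 ATCC90028 grown in 50 ml TSB with MIC and ½ MIC of compound; untreated and 8 μg mL–1 fluconazole controls. Sterols extracted by alcoholic KOH method and spectrophotometrically scanned; ergosterol % calculated from A281.5 and A230 (E values 290 and 518) with dilution factor, per pellet weight.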

Candida albicans [27] = assay: Antifungal activity against fluconazole susceptible Candida albicans 0072gr in presence of fluconazole by CLSI protocol based broth microdilution method; assay type: functional
Candida albicans [28] = assay: Down regulation of ERG11 gene expression in fluconazole susceptible Candida albicans ATCC 90028 at MIC after 2 hrs by qRT PCR analysis relative to control; assay type: functional
Outline: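 Cells exposed to compound at MIC for 2 h; total RNA isolated, cDNA synthesised, ERG11 measured by real-time qPCR with ACT1 as endogenous control. Triplicate independent experiments; mean ± standard deviation.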

Candida albicans [29] = assay: Antifungal activity against fluconazole susceptible Candida albicans 002B1 in presence of fluconazole by CLSI protocol based broth microdilution method; assay type: functional
Candida albicans [30] = assay: Antifungal activity against fluconazole resistant Candida albicans A171 by CLSI protocol based broth microdilution method; assay type: functional; outline: as §4
Candida albicans [31] = assay: Inhibition of ABC efflux pumps in fluconazole resistant Candida albicans 167-2 assessed as reduction in energy-dependent rhodamine 6G efflux in presence of 0.1 M glucose after 25 mins […] relative to control
Candida albicans [32] = assay: Antifungal activity against fluconazole susceptible Candida albicans 0079gr in presence of fluconazole by CLSI protocol based broth microdilution method; assay type: functional
Candida albicans [33] = assay: Antifungal activity against fluconazole susceptible Candida albicans 004B1 by CLSI protocol based broth microdilution method; assay type: functional; outline: as §1

SMILES: NC(=S)N1N=C(c2ccccc2)CC1c1ccc(C2CC(c3ccccc3)=NN2C(N)=S)cc1 (stereo not drawn)
- MIC (Candida albicans [1]): 8 to 125 µg/mL (≈ 16.5 to 258 µM)
- fractional inhibitory concentration index (FICI) (Candida albicans [2]): 0.53 - 2.19
- fractional inhibitory concentration index (FICI) (Candida albicans [3]): 0.53 - 2.19
- MIC (Candida albicans [4]): 8 to 125 µg/mL (≈ 16.5 to 258 µM)
- inhibition (Candida albicans [5]): < 20%
- fractional inhibitory concentration index (FICI) (Candida albicans [6]): 0.372 - 1.5
- inhibition (Candida albicans [7]): < 20%
- MIC (Candida albicans [8]): 8 to 125 µg/mL (≈ 16.5 to 258 µM)
- inhibition (Candida albicans [9]): < 20%
- fold change (FC) (Candida albicans [10]): 1.25 - 10
- inhibition (INH) (Candida albicans [11]): 49 - 94%
- fractional inhibitory concentration index (FICI) (Candida albicans [12]): 0.53 - 2.19
- inhibition (Candida albicans [13]): < 20%
- inhibition (Candida albicans [14]): < 20%
- fractional inhibitory concentration index (FICI) (Candida albicans [15]): 0.372 - 1.5
- fractional inhibitory concentration index (FICI) (Candida albicans [16]): 0.372 - 1.5
- inhibition (Candida albicans [17]): < 20%
- inhibition (Candida albicans [18]): < 20%
- MIC (Candida albicans [19]): 8 to 125 µg/mL (≈ 16.5 to 258 µM)
- fractional inhibitory concentration index (FICI) (Candida albicans [20]): 0.53 - 2.19
- MIC (Candida albicans [21]): 125 to 500 µg/mL (≈ 258 to 1030 µM)
- MIC (Candida albicans [22]): 8 to 125 µg/mL (≈ 16.5 to 258 µM)
- MIC (Candida albicans [23]): 125 to 500 µg/mL (≈ 258 to 1030 µM)
- MIC (Candida albicans [24]): 8 to 125 µg/mL (≈ 16.5 to 258 µM)
- inhibition (Candida albicans [25]): < 20%
- inhibition (INH) (Candida albicans [26]): 66 - 99%
- fractional inhibitory concentration index (FICI) (Candida albicans [27]): 0.53 - 2.19
- fold change (FC) (Candida albicans [28]): 1.5 - 13
- fractional inhibitory concentration index (FICI) (Candida albicans [29]): 0.53 - 2.19
- MIC (Candida albicans [30]): 125 to 500 µg/mL (≈ 258 to 1030 µM)
- inhibition (Candida albicans [31]): < 20%
- fractional inhibitory concentration index (FICI) (Candida albicans [32]): 0.53 - 2.19
- MIC (Candida albicans [33]): 8 to 125 µg/mL (≈ 16.5 to 258 µM)

Source: ChEMBL document CHEMBL4257459, “Synergistic antifungal effect of cyclized chalcone derivatives and fluconazole against Candida albicans” (2017)
